Data set [1] relates to MV4-11. Nature of the data set: MV4-11 xenograft mouse model of AML. The data set is classed as in vivo, NSG mice. Particulars: day 21.
Data set [2] addresses T1, XPO1 (Saccharomyces cerevisiae, UniProt P30822, DEL377-413/T539C). Nature of the data set: Pull-down inhibition assay of XPO1 with immobilized NESs. The format is biochemical. Particulars: 10uM inhibitor. Put shortly:
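Purified recombinant yeast XPO1 (2 μM) was pre-incubated with RanGTP (10 μM) and 10 μM inhibitor for varying times at 4°C. The mixture was rotated with immobilized GST-PKI NES for 1 h. After extensive washing, bound protein was resolved by SDS-PAGE and stained with Coomassie Blue.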

The test system of data set [3] is IkB. Nature of the data set: Nuclear retention of IkB in CLL cells. The format is cell-based, Human. Particulars: 0.5 μM. The procedure, abridged:
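Treated primary CLL cells were fractionated into nuclear extracts with a commercial kit. Proteins were resolved by SDS-PAGE and probed with anti-IκB antibodies. Bands were detected by chemiluminescence and quantified by densitometry.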

For data set [4], the system named is primary AML samples. Nature of the data set: Proliferation assay. The data set is classed as cell-based. Particulars: Homo sapiens. Put shortly:
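Primary AML cells came from blood or frozen bone marrow of three newly diagnosed, untreated patients, collected under informed consent. Viability was measured by WST-1 assay after treatment with the test compound.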

In data set [5] the target is T2, XPO1 (Homo sapiens, UniProt O14980). Nature of the data set: XPO1 total protein in primary CLL cells. The format is cell-based. Particulars: 0.5 μM. Put shortly: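 Freshly isolated patient CLL cells were treated with DMSO or 0.5 μM compound and harvested at 2, 4, 8 and 18 h (N=3). Cells were lysed in RIPA buffer, resolved by SDS-PAGE and immunoblotted for XPO1. Signal was detected by chemiluminescence and quantified by densitometry.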
T2 sequence (O14980 whole entry): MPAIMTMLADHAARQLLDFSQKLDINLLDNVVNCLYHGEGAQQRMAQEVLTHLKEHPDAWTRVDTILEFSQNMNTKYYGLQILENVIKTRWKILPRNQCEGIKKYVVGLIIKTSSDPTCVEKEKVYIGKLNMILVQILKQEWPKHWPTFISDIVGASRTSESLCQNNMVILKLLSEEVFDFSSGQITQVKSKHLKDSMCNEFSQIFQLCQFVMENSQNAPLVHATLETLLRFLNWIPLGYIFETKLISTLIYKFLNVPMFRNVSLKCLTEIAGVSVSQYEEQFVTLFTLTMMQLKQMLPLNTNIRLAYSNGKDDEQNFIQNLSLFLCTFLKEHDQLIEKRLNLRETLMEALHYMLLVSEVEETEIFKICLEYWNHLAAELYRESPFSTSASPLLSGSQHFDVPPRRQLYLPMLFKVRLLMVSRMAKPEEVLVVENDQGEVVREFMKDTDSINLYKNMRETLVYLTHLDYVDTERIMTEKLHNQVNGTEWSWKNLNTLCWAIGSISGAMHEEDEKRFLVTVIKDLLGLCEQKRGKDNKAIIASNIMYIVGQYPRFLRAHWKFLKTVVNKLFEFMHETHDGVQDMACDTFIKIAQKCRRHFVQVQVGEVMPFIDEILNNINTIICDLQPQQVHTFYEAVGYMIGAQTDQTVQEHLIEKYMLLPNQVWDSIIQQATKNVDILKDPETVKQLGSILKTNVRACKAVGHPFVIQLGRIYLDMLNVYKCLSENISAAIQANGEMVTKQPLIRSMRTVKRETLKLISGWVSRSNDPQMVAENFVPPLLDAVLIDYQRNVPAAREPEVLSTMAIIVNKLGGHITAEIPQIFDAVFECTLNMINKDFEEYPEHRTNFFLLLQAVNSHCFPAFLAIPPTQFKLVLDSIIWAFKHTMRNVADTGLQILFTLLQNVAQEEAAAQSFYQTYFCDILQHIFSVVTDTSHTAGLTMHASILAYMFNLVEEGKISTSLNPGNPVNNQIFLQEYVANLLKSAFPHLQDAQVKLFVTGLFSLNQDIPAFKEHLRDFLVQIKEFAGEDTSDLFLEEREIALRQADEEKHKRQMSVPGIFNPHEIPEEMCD

A short description of data set [6]: Brain penetration, mouse. The format is in vivo.
Data set [7] addresses T1, XPO1. Nature of the data set: Reversibility of inhibitor conjugation to XPO1. The data set is classed as biochemical. Particulars: 10uM inhibitor; dialysis or DTT, 24 hours. Put shortly: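 XPO1 was incubated in triplicate with 10 μM inhibitor, then dialysed or treated with DTT. It was then used in a binding assay with RanGTP and immobilized GST-MVM NES, with bound proteins resolved by SDS-PAGE and Coomassie staining. XPO1 band intensities were quantified and expressed as percentage of DMSO-treated controls.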

Data set [8] is described as follows: Plasma accumulation after repetitive dosing. The data set is classed as in vivo. Particulars: data not shown.
For data set [9], the system named is primary CLL cells. Nature of the data set: Apoptosis of primary CLL cells by annexin-V/PI in FBS or human serum. The data set is classed as cell-based. Particulars: 10% fetal bovine serum or human serum, 24h.
Data set [10] deals with ABC-DLBCL cell lines. Nature of the data set: Proliferation of ABC-DLBCL cell lines by MTS. The format is cell-based.
Data set [11] is described as follows: Brain penetration, monkey. The format is in vivo.
Data set [12] has as its system Eμ-TCL1 leukemic splenocytes. Nature of the data set: Eμ-TCL1-C57BL/6 transplant mouse model of CLL. The data set is classed as in vivo, C57BL/6 mice. The procedure, abridged: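 CD19+CD5+ splenocytes (1×10^7) from an Eμ-TCL1 donor with active leukemia (>10% CD45+CD5+CD19+ in blood) and splenomegaly were injected into C57BL/6 mice by tail vein. At onset (≥10% CD45+CD5+CD19+), mice were randomized to oral gavage with vehicle (0.5% methylcellulose/1% Tween80), test compound 15 mg/kg daily or twice weekly, or ibrutinib 20 mg/kg. Blood flow cytometry was done weekly and spleen volume measured at euthanasia. Kaplan-Meier/log-rank, mixed-effects model, ANOVA (log-transformed, Dunnett).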

A short description of data set [13]: Brain penetration, rat. The format is in vivo.
For data set [14], the system named is GC-DLBCL cell lines. Nature of the data set: Proliferation of GC-DLBCL cell lines by MTS. The data set is classed as cell-based.
The test system of data set [15] is primary CLL cells. Nature of the data set: Cytotoxicity in primary CLL cells by MTS. The data set is classed as cell-based, Human. Particulars: 48h (24h in Supplementary Figure 6).
Data set [16] has as its system NPM1. Nature of the data set: Confocal microscopy of NPM1 localization in OCI-AML3. The format is cell-based. The procedure, abridged: (§1)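 About 200,000 cells were cytospun onto slides, then fixed, permeabilized, blocked and immunostained for p53 (MV4-11) or NPM1 (OCI-AML3). DNA was counterstained with DAPI, and subcellular localization was imaged by confocal microscopy using merged channels.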

The test system of data set [17] is p53. Nature of the data set: Confocal microscopy of p53 localization in MV4-11. The format is cell-based. Particulars: MV4-11, confocal microscopy. Put shortly:
as §1

The target of data set [18] is T2, XPO1. Nature of the data set: XPO1 degradation by SINE compound treatment in HT1080 cells. Particulars: 25-1000 nM, 18 hours. The data set is classed as cell-based.

In general, IC50 refers to the concentration that inhibits the measured activity by half. One may read the Kp as tissue or fluid exposure divided by exposure in the circulation.

In the case of `O=C(/C=C\n1cnc(-c2cc(C(F)(F)F)cc(C(F)(F)F)c2)n1)NNc1cnccn1` [KPT-330, selinexor, reference compound], the “White blood cell count (WBC) vs vehicle” value in [1] (20 mg/kg 2x/week) is on record as “significantly reduced WBC”. The “Incubation time with XPO1 to completely inhibit XPO1 binding to PKI NES” value in data set [2] worked out at 60 min. Moreover, the “Time of treatment to nuclear retention of IkB” value in data set [3] is at most 8 h. This compound yielded an IC50 in data set [4] of 100 nM. In addition, the “Time post-treatment at which XPO1 total protein was decreased” value in [5] is at most 4 h.
As for `NC(=O)/C(=C/n1cnc(-c2cc(C(F)(F)F)cc(C(F)(F)F)c2)n1)c1cncnc1` [KPT-8602], the “White blood cell count (WBC) vs vehicle” value in [1] (15 mg/kg daily and x2/week) is “significantly reduced WBC”. Also, the “Mean Concentration at 2h post dose Brain” value in data set [6] (Mouse, po 5 mg/kg) is 105 ng·h/g; in data set [11] (Monkey, po 10 mg/kg) it was below 32 ng·h/g; in data set [13] (Rat, po 5 mg/kg), 70 ng·h/g. Also, the “Mean Concentration at 2h post dose Plasma” value came to 550 ng·h/mL in data set [6] (Mouse, po 5 mg/kg); 1310 ng·h/mL in data set [11] (Monkey, po 10 mg/kg); 320 ng·h/mL in data set [13] (Rat, po 5 mg/kg). The Kp at 2 h in [6] (mouse, brain/plasma, po, 5 mg/kg) was 0.19; in data set [11] (monkey, brain/plasma, po, 10 mg/kg), below 0.02; in data set [13] (rat, brain/plasma, po, 5 mg/kg) it was 0.22. In addition, the “Reversibility of conjugation to XPO1” value in [7] was “slowly reversible manner”. Further, the “Accumulation in plasma after repetitive dosing” value in data set [8] is reported as “does not accumulate in plasma after repetitive dosing”. Also, the “Incubation time with XPO1 to completely inhibit XPO1 binding to PKI NES” value in [2] was 60 min. Moreover, in [9], the “Apoptosis of CLL cells in FBS and HS” value was “effective in inducing apoptosis of CLL cells in both FBS and HS”. Further, the “Proliferation of ABC-DLBCL cell lines” value in data set [10] is “inhibited proliferation”. In addition, the “Median OS” value in data set [12] (Fig.4A cohort, 15 mg/kg daily, oral gavage, vehicle 33 days) was 70 days. The “Percentage of CD5+ B-cells in peripheral blood vs vehicle or KPT-8602 2x/week” value in data set [12] (Fig.4B, 15 mg/kg daily, three weeks post-treatment, p<0.001) is “significantly lower”. For the same compound, the “Spleen size at study removal vs all other groups” value in [12] (Fig.4C, 15 mg/kg daily, p<0.001) was “significantly smaller”. Moreover, in [12] (Fig.4F cohort, KPT-8602 15 mg/kg daily, p<0.001), the “Spleen size vs vehicle or ibrutinib alone” value is on record as “significantly smaller”. For the same compound, the “Change in body weight” value in data set [12] (daily treatment, after 28 days) is “did not cause a significant change in body weight”. Further, the “Proliferation of GC-DLBCL cell lines” value in [14] is on record as “inhibited proliferation”. For the same compound, the “Time of treatment to nuclear retention of IkB” value in data set [3] was at most 8 h. Moreover, the “Killing of primary CLL cells vs vehicle” value in [15] is listed as “induced dose-dependent killing of primary CLL cells”. For the same compound, the IC50 in [4] is 300 nM. The “Time post-treatment at which XPO1 total protein was decreased” value in [5] was at most 4 h. In addition, the “Accumulation of NPM1 in the nucleus” value in data set [16] is “significant accumulation”. Moreover, the “Accumulation of p53 in the nucleus” value in data set [17] was “significant accumulation”. Also, the XPO1 degradation result in data set [18] is reported as “induces XPO1 degradation in HT1080 cells in a dose-dependent manner”.
For the compound `C=CC(=O)N1CCC[C@@H](n2nc(-c3ccc(Oc4ccccc4)cc3)c3c(N)ncnc32)C1` [ibrutinib, reference compound], the “Median OS” value in data set [12] (Fig.4D cohort, ibrutinib 20 mg/kg daily, vehicle 20 days) is listed as 26 days.
